MEKK2 mut-MEK5 = signal of MEK5 binding to mutant human MEKK2 PB1 domain; bead flow cytometry, Alexa488-MEK5 binding to MEKK2 mutant; percent response, % at 10 µM; 290,000 compounds, 0.35% hits; in the data active = percent response above about 24%, passing the limit was not always enough
ATG4B inhibitor = ATG4B (human) cysteine protease inhibition | Q9Y4P1 | ATG4B cleavage of LC3-PLA2, NBD-HPC fluorescence, 1 h | inhibition, % at 8.33 µM | 340,000 compounds, 0.51% hits; in the data active = inhibition above about 40%
Target sequence (Q9Y4P1 whole entry, looked up): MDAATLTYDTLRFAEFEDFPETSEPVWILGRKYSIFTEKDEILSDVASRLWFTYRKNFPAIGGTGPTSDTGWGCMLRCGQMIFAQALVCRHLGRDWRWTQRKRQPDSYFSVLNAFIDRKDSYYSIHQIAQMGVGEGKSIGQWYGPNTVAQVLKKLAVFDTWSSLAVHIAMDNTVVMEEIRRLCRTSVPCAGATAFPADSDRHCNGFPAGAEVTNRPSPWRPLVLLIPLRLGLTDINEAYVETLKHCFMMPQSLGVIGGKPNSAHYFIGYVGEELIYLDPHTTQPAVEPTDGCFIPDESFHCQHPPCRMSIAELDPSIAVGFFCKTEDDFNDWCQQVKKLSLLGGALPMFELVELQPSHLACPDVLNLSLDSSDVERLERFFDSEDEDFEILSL
MEKK2wt PB1 HTS = raises or lowers MEK5 binding to wildtype human MEKK2 PB1 domain; bead flow cytometry, Alexa488-MEK5 binding to MEKK2 WT; actives lie on both sides; Q9Y2U5; binding response (% of control), % at 10 µM; 290,000 compounds, 1.1% hits; in the data active = binding response below about 67% or above about 130%
Dynein cargo inh = blocks dynein driven cargo transport along microtubules | 3617.4 mouse cells, GR-EGFP nuclear translocation imaging; test concentration mostly 20 µM; stimulated with dexamethasone, 1 µM; active compounds read low | z-score, hits read low | 220,000 compounds, 0.47% hits | AID 1381;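 active = plate z-score of nuclear minus cytoplasmic receptor signal below a set negative limit, without overly bright fluorescence or cell loss, cut at about -3.5 in these data, passing the limit was not always enough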;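 also: z-score of nuclear minus cytoplasmic ring GR-EGFP intensity difference per well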
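Schedule: 48 h induction, then 1 h compound, then 30 min agonist, 37 °C. Buffer or medium: tetracycline-free induction medium containing charcoal-stripped FBS. Reagent: 1.0 µM final dexamethasone stimulus. Evaluation: nuclear versus cytoplasmic GR-EGFP signal, averaged per well. Signal: high-content fluorescence imaging after fixation.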
B2AR ag = activates human beta-2 adrenergic receptor causing internalization; P07550; Am2.2-beta2AR cells, FAP receptor internalization, flow cytometry; response, % (concentration not given with the values); 340,000 compounds, 0.43% hits;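 active = response above a set limit, near 3 SD of response in nonfluorescent compounds, cut at about 42% in these data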
MEKK3 PB1 HTS = modulators (inhibitors or enhancers) of MEK5 binding to human MEKK3 PB1 domain | Q99759 | bead-based flow cytometry, Alexa488-MEK5 binding to MEKK3; actives lie on both sides; 0 = blocked by unlabeled MEK5, 100 = vehicle | binding response (% of control), % at 10 µM | 290,000 compounds, 1.4% hits | AID 1529;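 active = binding response more than 3 SD above or below the average of its plate-row segment, actives on both sides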;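 also: Alexa488 bead fluorescence after subtracting the streptavidin-only scavenger bead signal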
Active calls of the source: *; / = no result shown; ! = repeats disagree; [ ] = dose if it differs, or a comment. Compounds with a hit are over-represented: about 2.9% of the library has one in this group of screens.

SMILES	MEKK2 mut-MEK5	ATG4B inhibitor	MEKK2wt PB1 HTS	Dynein cargo inh	B2AR ag	MEKK3 PB1 HTS
O=C(NN(C(=O)c1ccccc1)c1cccs1)c1ccccc1	/	-6	/	/	1	/
COc1cccc(-c2sc3ccccc3c2-c2ccc(OCCN(C)C)cc2)c1	/	-1	/	/	65*	/
CCOC(=O)c1c(NC(=O)COc2ccccc2C#N)sc2c1CC(C)(C)NC2(C)C	16	5	134*	/	5	104
COc1ccc(O)c(C(=O)c2cnn(C(=O)c3cccc(N(C)C)c3)c2)c1	/	-6	/	/	12	/
O=C(CSc1nnc(Cc2cc(=O)[nH]c(=O)[nH]2)n1-c1ccc(Cl)cc1)NCC1CCCO1 (stereo unspecified)	17	13	8.0*	-0.14	22	101
Clc1ccc2c(N/N=C/c3ccc(Br)cc3)ccnc2c1	-1	31	116	-0.068	61*	90
O=C1c2ccccc2-c2onc3c(N4CCN(CCO)CC4)cc(N4CCN(C(=O)c5ccco5)CC4)c1c23	3	27	85	/	25	81*[inhibitor]
CN(C(=O)c1cccc(C(F)(F)F)c1)C1CCCc2ccccc21 (stereo unspecified)	-38	-7	0.0*[inhibitor]	/	-4	1.0*[inhibitor]
O=C(/C=C/c1ccncc1)c1ccc(NC(=O)c2ccccc2F)cc1	-4	0	96	-0.38	51*	89
CCOC(=O)CCCCCC(=O)Nc1ccc2c(c1)CC(=O)N([C@H](C)CO)C[C@H](C)[C@H](CN(C)S(=O)(=O)c1ccc(OC)cc1)O2	/	-4	/	/	-2	/
Cc1ccc(NCC(=O)Nc2ccc(Br)cc2)cc1C	4	4	103	/	-3	107
C[C@@H]1COC(=O)[C@@H](CC(=O)OC(C)(C)C)C/C=C\C[C@@H](CC(=O)NCCO)C(=O)N1	/	-5	/	/	3	/
Cc1ccc(Cc2c(C)nc3nc(SCC(=O)NCCCN4CCCC4)nn3c2C)cc1	21	1	147*	/	5	109
CC1CCCCC1NC(=O)C1CCN(S(=O)(=O)c2cccc3nsnc23)CC1 (stereo unspecified)	-1	-2	101	-0.87	4	96
Cc1ccc(NC(=O)c2ccc3nccnc3c2)c(C)c1	7	-7	104	/	7	101
Cc1ccc(C(=O)N2CCC(N3CCC(C(=O)N4CCOCC4)CC3)CC2)cc1C	8	-1	109	/	1	108
Cc1cccc(Sc2nc(-c3ccccc3)ccc2C#N)c1	9	-2	109	0.081	-3	109
Cc1cc(N2CCN(C)CC2)nc2ccc(NC(=S)NCCN3CCc4ccccc4C3)cc12	26	-15	158*	1.7	26	110
CCOC(=O)CS(=O)(=O)c1nc(-c2ccccc2)cc(C(F)(F)F)n1	2	-4	103	2.1	109*	102
Cc1c(NS(=O)(=O)c2cc(NC(=O)CCN3CCCC(C)C3)ccc2Cl)c(=O)n(-c2ccccc2)n1C (stereo unspecified)	0	-5	106	-0.2	5	101
COc1ccc(/C=C2/Sc3ccc(C(=O)NCCN4CCCCCC4)cc3NC2=O)cc1	71*	11	281*	/	20	111
C/C(CC(=O)NC12CC3CC(CC(C3)C1)C2)=N\NC(=O)c1ccc(F)cc1	1	-4	96	/	6	104
CCOc1ccc(OCCC(=O)NNC(=O)c2cc(OC)c(OC)c(OC)c2)cc1	/	6	/	/	83*	/
CC1CCCC(NC(=O)CSc2nnc(-c3cccnc3)n2N)C1C (stereo unspecified)	/	-12	/	/	-4	/
O=C1Nc2cc(C(=O)NCCCN3CCOCC3)ccc2S/C1=C/c1cccc(Cl)c1	16	1	147*	/	20	102
SMILES	MEKK2 mut-MEK5	ATG4B inhibitor	MEKK2wt PB1 HTS	Dynein cargo inh	B2AR ag	MEKK3 PB1 HTS
COc1ccccc1S(=O)(=O)Cc1ccc(C(=O)NCCCN2CCN(c3ccc(F)cc3)CC2)o1	10	3	140*	/	-10	104
O=C(O)c1ccc(S(=O)(=O)Nc2ccc3c(c2)OCCO3)cc1	8	0	99	/	-1	100
COC(=O)Cn1ncn2cccc2c1=O	6	-4	110	0.53	-1	106
Nc1ccccc1C#CC(=O)c1ccccc1	3	-1	105	/	44*	104
O=C(O)c1ccc(NC(=S)NC(=O)c2cccc(COc3ccccc3)c2)cc1	-6	-2	89	-0.51	-7	103
Cc1oc(-c2ccccc2F)nc1CS(=O)(=O)CC(=O)NCc1ccco1	/	-8	/	0.76	6	/
Cc1cc(C)c2c(=N)c3ccccc3n(CCCCCCCCn3c4ccccc4c(=N)c4c(C)cc(C)nc43)c2n1	/	21	/	/	63*	/
COc1ccc(C(C[N+](=O)[O-])c2c(-c3ccccc3)cc3ccccn23)cc1OC (stereo unspecified)	/	9	/	-1.6	14	/
CC(C)c1nnc(N2C(=O)C(O)=C(C(=O)c3cccs3)C2c2ccccc2)s1 (stereo unspecified)	6	-13	107	-0.17	4	102
COc1ccc(S(=O)(=O)NCc2ccc(C(=O)NCc3cccnc3)cc2)cc1	4	/	100	0.45	/	112
CC1CCCCN1S(=O)(=O)c1ccc2[nH]c(=O)cc(C(=O)NCCCN3CCCCCC3)c2c1 (stereo unspecified)	20	-9	143*	/	5	103
CC1(OC(=O)C2CCCC2)C(=O)C=C2C=C(c3ccsc3)OC=C2C1=O (stereo unspecified)	-1	22	101	-0.089	12	94
CN(C)C=NC(=O)c1[nH]c2ccc(Cl)cc2c1-c1ccccc1	10	8	103	/	49*	108
Cc1ccc(C)c(NC(=O)CCC(=O)N/N=C/c2cc([N+](=O)[O-])ccc2O)c1	-13	-4	81	-0.15	65*	93
O=C(NCCS(=O)(=O)N1CCN(c2ccccc2)CC1)C1CC1	/	-3	/	/	-1	/
CCOc1cc(NC(=S)NCC2CCCO2)c(OCC)cc1NC(=O)c1cccc(C)c1 (stereo unspecified)	0	-3	97	-0.12	47*	93
CSc1ccc(/C=N/NC(=O)CN2CCN(Cc3ccccc3)CC2)cc1	8	-13	124	-0.87	-5	106
Cc1cccc(N2CCN(C(=O)CN3C(=O)NC(C)(C)C3=O)CC2)c1C	-19	-3	97	0.15	-2	89
Cc1ccc(C)c(S(=O)(=O)N2CCCC2CNC(=O)C(=O)NC2CCCC2)c1 (stereo unspecified)	/	-4	/	/	61*	/
COCCOC(=O)/C(=C/c1ccc(OC(=O)c2ccccc2)cc1)C(C)=O	17	4	4.0*	-1.7	43*	96
CCOc1cc(/C=C2\COc3ccccc3C2=O)cc(Br)c1OCC(=O)N(C)C	6	-6	105	/	55*	98
COc1ccc(N(CC(=O)Nc2ccc(C(N)=O)cc2)S(=O)(=O)c2ccc(C)c([N+](=O)[O-])c2)cc1	6	-9	-7.0*	-0.27	5	102
O[C@@H]1[C@@H](O)C=C2CCN3Cc4cc5c(cc4[C@H]1C23)OCO5 (stereo partly specified)	/	2	/	/	61*	/

Screens (PubChem BioAssay)
